# High-throughput results as filed in PubChem.
# Most compounds without a hit are left out; they make up all but 5.8% or so of the library.
# IDH1 R132H inh: blocks human IDH1 R132H reductase activity | O75874 | diaphorase/resazurin fluorescence, 60 min | inhibition, % at 10 µM | actives 0.18% (n = 70,000) | AID 624101; in the data active = inhibition above about 34%
# Pf Dd2 growth: P. falciparum Dd2 growth inhibition | SYBR Green, 72 h; stronger effect = lower value | activity change, % at 10 µM | actives 2.3% (n = 94,000); in the data active = activity change below about -80%
# T cruzi growth: inhibitors of T. cruzi proliferation | T. cruzi beta-gal in NIH3T3, GalScreen luminescence, 90 h | inhibition, % at 8.34 µM | actives 5.9% (n = 77,000);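 active = mean inhibition above about 93%, with at least 55% of replicates each passing it, limit read from the data, passing the limit was not always enough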
# GASC1 inh: blocks human GASC-1 (KDM4C) demethylase activity | Q9H3R0 | GST-KDM4C 2-372, H3K9me3 peptide, LANCE TR-FRET | inhibition, % at 12.5 µM | actives 0.15% (n = 96,000);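 active = mean replicate inhibition above about 25%, with at least 55% of replicates also reaching it, limit read from the data, passing the limit was not always enough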
# Target sequence (Q9H3R0 2-372 limits assumed): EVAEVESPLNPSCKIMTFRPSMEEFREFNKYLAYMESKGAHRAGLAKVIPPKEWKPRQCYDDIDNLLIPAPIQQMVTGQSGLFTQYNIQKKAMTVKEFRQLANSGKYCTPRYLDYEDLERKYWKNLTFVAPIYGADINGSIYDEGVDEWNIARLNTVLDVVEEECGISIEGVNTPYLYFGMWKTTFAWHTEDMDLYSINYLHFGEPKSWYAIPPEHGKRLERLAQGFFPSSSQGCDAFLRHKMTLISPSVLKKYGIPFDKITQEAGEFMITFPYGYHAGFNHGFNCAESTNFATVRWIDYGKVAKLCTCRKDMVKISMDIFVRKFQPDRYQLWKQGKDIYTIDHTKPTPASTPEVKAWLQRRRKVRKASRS
#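 System: N-terminal GST-fused human GASC-1 (KDM4C) fragment, residues 2-372; amount: enzyme final amount 10 nM; incubation: reaction 30 min RT, detection step 1 h RT; medium: HEPES buffer, pH 7.5, plus ascorbate; technique: LANCE TR-FRET, Eu antibody, ULight-streptavidin, EDTA, ex 340 nm, em 618/671 nm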
# A number is an active result; n = inactive; u = inconclusive; x = no result given.
SMILES,IDH1 R132H inh,Pf Dd2 growth,T cruzi growth,GASC1 inh
C[C@@H]1CCCCO[C@@H](CN(C)Cc2ccccc2)[C@H](C)CN([C@H](C)CO)C(=O)c2cc(NC(=O)Cc3ccccc3)ccc2O1,n,n,x,n
C[C@H](CO)N1C[C@H](C)[C@H](CN(C)C(=O)Cc2ccncc2)Oc2cc(C3=CCCCC3)ccc2S1(=O)=O,u,n,n,n
N#C[C@@H]1[C@H](c2ccc(C#CC3CCCCC3)cc2)[C@H](CO)N1C(=O)Nc1ccc(F)cc1,x,-87.8,x,n
O=C1c2ccccc2C(=O)N1CCCc1nc2c3c4c(sc3ncn2n1)CCCCC4,n,x,x,x
COc1ccc(C#Cc2ccc([C@@H]3[C@H](CO)N4CCCCN(C(=O)Nc5ccccc5)C[C@@H]34)cc2)cc1,x,n,n,n
C[C@@H]1CCCCO[C@H](CN(C)Cc2ccc(Cl)c(Cl)c2)[C@@H](C)CN([C@@H](C)CO)C(=O)c2cc(NC(=O)Cc3ccccc3)ccc2O1,n,-86,n,n
COc1ccc(S(=O)(=O)Nc2ccc3c(c2)C(=O)N([C@H](C)CO)C[C@@H](C)[C@@H](CN(C)S(=O)(=O)c2ccc(C)cc2)OCCCC[C@H](C)O3)cc1,x,-81,x,n
COC(=O)c1ccc(NC(=O)CN2CCC(C(N)=O)(N3CCCCC3)CC2)cc1,n,x,x,x
C[C@H]1CN([C@@H](C)CO)C(=O)c2cc(NS(=O)(=O)c3ccc(F)cc3)ccc2O[C@@H]1CN(C)S(=O)(=O)c1ccc(Cl)cc1,n,n,n,n
CCCN(C)C[C@@H]1OCCCC[C@H](C)Oc2ccc(NC(=O)Nc3ccc4c(c3)OCO4)cc2C(=O)N([C@H](C)CO)C[C@@H]1C,x,-88,n,n
Cc1ccc(S(=O)(=O)N(C)C[C@@H]2OCCCC[C@@H](C)Oc3ccc(NC(=O)Nc4ccccc4)cc3C(=O)N([C@@H](C)CO)C[C@@H]2C)cc1,x,-91,n,n
COc1ccc(S(=O)(=O)Nc2ccc3c(c2)CC(=O)N([C@H](C)CO)C[C@H](C)[C@@H](CN(C)S(=O)(=O)c2ccc(F)cc2)O3)cc1,n,n,n,27.1
C[C@@H]1CCCCO[C@@H](CN(C)C(=O)Nc2cccc3ccccc23)[C@H](C)CN([C@H](C)CO)C(=O)c2cc(NC(=O)Nc3ccc(C(F)(F)F)cc3)ccc2O1,x,n,109.4,n
CCCN(C)C[C@H]1OCCCC[C@@H](C)Oc2ccc(NC(=O)Nc3ccc(C(F)(F)F)cc3)cc2C(=O)N([C@H](C)CO)C[C@H]1C,n,-83,n,n
COc1ccc(NC(=O)c2ccco2)cc1NC(=O)CSc1ccc(Cl)cc1,n,x,x,x
C[C@@H]1CN([C@@H](C)CO)S(=O)(=O)c2ccc(C#CCN(C)C)cc2O[C@H]1CN(C)CC1CCCC1,n,-83,n,n
Cc1ccc(S(=O)(=O)N(C)C[C@H]2Oc3c(NC(=O)CCCCCC(=O)Nc4ccccc4N)cccc3C(=O)N([C@H](C)CO)C[C@H]2C)cc1,n,-90,x,n
C[C@H](CO)N1C[C@H](C)[C@@H](CN(C)C(=O)Nc2ccc3c(c2)OCO3)Oc2cc(C#Cc3ccncc3)ccc2S1(=O)=O,n,n,n,n
CC1(C)[C@H]2CC=C(/C=N\NC(=O)c3ccccc3O)[C@@H]1C2,n,x,x,x
O=C(Nc1ccccc1)N1CCCCN2[C@H](C1)[C@@H](c1ccc(-c3ccccc3)cc1)[C@@H]2CO,x,n,n,n
C[C@@H]1CCCCO[C@H](CN(C)C(=O)C2CCCCC2)[C@@H](C)CN([C@@H](C)CO)C(=O)c2cc(NC(=O)Nc3ccc(F)cc3)ccc2O1,n,-90.4,n,n
COc1ccc(S(=O)(=O)N2CC[C@@H]3[C@H]2c2cc(-c4ccc(C#N)cc4)ccc2N[C@@H]3CO)cc1,x,-91,n,n
C[C@H](CO)N1C[C@H](C)[C@@H](CN(C)C(=O)Cc2ccccc2)OCc2ccccc2-c2c(n(C)c3ccccc23)C1=O,x,-81.1,n,n
C[C@@H]1CN([C@@H](C)CO)C(=O)c2cc(NC(=O)Nc3ccc(F)cc3)ccc2O[C@@H](C)CCCCO[C@@H]1CN(C)C(=O)C1CCCCC1,x,-85.3,n,n
C[C@H]1CN([C@@H](C)CO)C(=O)c2ccccc2-c2ccccc2CO[C@H]1CN(C)Cc1ccc(Oc2ccccc2)cc1,x,-86.7,x,n
SMILES,IDH1 R132H inh,Pf Dd2 growth,T cruzi growth,GASC1 inh
C[C@@H]1CCCCO[C@@H](CN(C)S(=O)(=O)c2cn(C)cn2)[C@H](C)CN([C@H](C)CO)C(=O)c2cc(NS(C)(=O)=O)ccc2O1,n,n,n,n
Cc1ccc(S(=O)(=O)N(C)C[C@@H]2OCCCC[C@H](C)Oc3ccc(NC(=O)c4ccccc4)cc3C(=O)N([C@@H](C)CO)C[C@H]2C)cc1,x,-84,n,n
CC(C)(C)OC(=O)NC/C=N/NC(=O)CCCCC(=O)NO,n,x,x,x
COc1ccc(S(=O)(=O)N(C)C[C@H]2OCCCC[C@H](C)Oc3ccc(NC(=O)Cc4ccccc4)cc3C(=O)N([C@@H](C)CO)C[C@H]2C)cc1,n,u,n,n
Cc1ccc([N+](=O)[O-])cc1N(CC(=O)O)S(C)(=O)=O,n,x,x,x
O=C(COc1ccc(I)cc1)Nc1ccc(O)cc1C(=O)O,n,x,x,x
C[C@@H]1CN([C@H](C)CO)C(=O)c2cccc(NC(=O)Nc3ccc4c(c3)OCO4)c2O[C@@H]1CN(C)Cc1ccc(C(=O)O)cc1,x,n,n,n
C/C=C/c1ccc2c(c1)[C@H]1[C@H](CCN1C(=O)c1ccc(F)cc1)[C@H](CO)N2,x,-89.1,x,n
CCC(=O)N1CCC2(CC1)CN(Cc1cc(F)ccc1F)[C@@H](CO)c1[nH]c3cc(OC)ccc3c12,x,-90.2,x,n
COc1ccc2c3c([nH]c2c1)[C@@H](CO)N(Cc1ccncc1)CC31CCN(Cc2ccc(-c3ccccn3)cc2)CC1,x,-91,x,n
N#Cc1ccc(-c2ccc3c(c2)[C@@H]2[C@@H](CCN2S(=O)(=O)c2ccccc2F)[C@H](CO)N3)cc1,x,n,n,n
C[C@@H]1CCCCO[C@@H](CN(C)C(=O)Nc2cccc3ccccc23)[C@H](C)CN([C@@H](C)CO)C(=O)c2cc(NC(=O)C3CCCCC3)ccc2O1,n,-83,n,n
O=C1C(=O)C(C2CCC(c3ccc(Cl)cc3)CC2)C(=O)c2ccccc21 (stereo unspecified),n,x,x,x
COc1cccc(C#Cc2ccc([C@@H]3[C@H](C#N)N(C(=O)C4CCC4)[C@H]3CO)cc2)c1,x,n,n,n
C[C@@H]1CN([C@H](C)CO)C(=O)c2cc(NC(=O)Nc3cccc4ccccc34)ccc2O[C@@H](C)CCCCO[C@@H]1CN(C)C(=O)c1ccccc1,x,n,n,n
C[C@@H]1CN([C@H](C)CO)C(=O)c2cc(NC(=O)Cc3ccccc3)ccc2O[C@@H](C)CCCCO[C@H]1CN(C)Cc1ccc(Cl)c(Cl)c1,n,-84,n,n
O=C(c1cccc(F)c1)N1CCCCN2[C@H](CO)[C@@H](c3ccc(/C=C/c4ccccc4)cc3)[C@H]2C1,x,n,n,n
